The results in this text go back to ChEMBL document CHEMBL1121825, “A potent, new, sedative--hypnotic agent: 5,7-dihydro-5,5,7,7-tetramethyl-3-(3-nitrophenyl)furo[3,4-e]-as-triazine 4-oxide” (J Med Chem, 1981).

Data set [1] deals with Mus musculus. Put plainly: Tested for ability to reinduce anesthesia in mice when administered intraperitoneally as a measure of in vivo sedative-hypnotic activity; D represents Toxic. The class given is functional, organism-based. In short, it runs like this: (§1)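 Male Royal Hart mice (20–25 g) were anesthetized with hexobarbital 70.0 mg/kg iv. While they were regaining the righting reflex, compound was given ip. Reinduction was scored as loss of righting reflex for 10 min. ED50 (mg/kg) is the dose reinducing anesthesia in 50% of mice, estimated by probit analysis (Miller–Tainter).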

Data set [2] has as its system Mus musculus. Put plainly: Ability to reinduce anesthesia in mice as a measure of in vivo sedative-hypnotic activity. The class given is functional. In a few lines:
as §1

For a further data set, the system named is Felis catus. Description: Tested to induce segmental reflexes in cat when given at a dose of 1-4 mg/Kg intravenously; Caused respiratory failure and death. The data set is classed as organism-based. Conditions: in vivo, iv. In short, it runs like this: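 Chloralose-anaesthetised intact cats. The monosynaptic patellar reflex was evoked by solenoid-hammer tendon tap and the knee jerk recorded. The polysynaptic flexor reflex was recorded as tibialis anticus contraction on electrical popliteal nerve stimulation.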

Data set [3] has as its system Monkey. Put plainly: Tested for its activity towards cebus monkey sleep relative to methaqualone at 3-9 hours of duration; 4-64 times potent. The data set is classed as functional.
The test system of data set [4] is Monkey. Description: Sleep latency in cebus monkey sleep was determined; shortened (65-85% at the threshold sleep-inducing dose). The data set is classed as functional.
In data set [5] the test system is Mus musculus. Put plainly: Compound was tested for mortality in mice when administered intravenously. The data set is classed as functional. The following applies: iv.
The subject of data set [6] is Mus musculus. Put plainly: Ataxia effect in mice when the compound was administered ip. The class given is functional. In short, it runs like this: (§2)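 Modified Irwin behavioral screen in male Royal Hart mice (20–25 g), dosed ip or orally, observed for 2 h after dosing. ED50 (mg/kg) estimated by probit analysis (Miller–Tainter), or evaluation at the highest nontoxic dose used. At least 20 animals per drug; ± SE.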

Data set [7] relates to Mus musculus. Description: Ataxia effect in mice when the compound was administered po. The data set is classed as functional. In short, it runs like this: as §2
The subject of data set [8] is Mus musculus. Put plainly: Compound was tested for rotarod motor coordination in mice when administered intravenously. The following applies: iv. The class given is functional. (In general: The rotarod test checks motor coordination on a turning rod.)
In data set [9] the test system is Mus musculus. Description: Compound was tested for rotarod motor coordination in mice when administered perorally. Conditions: po. The data set is classed as functional. In short, it runs like this:
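Modified Dunham–Miya rotarod test. Groups of five male Royal Hart mice (20–25 g) were trained on a 15 rpm corrugated rod for 60–90 s, then retested 30 and 60 min after drug or saline (ip or oral). Percent change in riding time versus controls; ED50 is the dose giving a 50% decrease, by probit analysis.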

Data set [10] relates to Mus musculus. Description: Compound was tested for tonic convulsions when administered intraperitoneally. The data set is classed as functional. The following applies: ip. In short, it runs like this: (§3)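 Groups of five male Royal Hart mice (20–25 g) received test drug ip or orally 1 h before seizure induction with SaH 41-178 (50.0 mg/kg ip). ED50 is the dose preventing tonic convulsions or death in 50% of animals, by probit analysis.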

Data set [11] relates to Mus musculus. Put plainly: Reinduction of anesthesia in mice when administered perorally was tested. The data set is classed as functional. The following applies: po.
The test system of data set [12] is Mus musculus. Description: Righting reflex effect in mice when the compound was administered intraperitoneally. The class given is functional. Conditions: ip. In a few lines: as §2
In data set [13] the test system is Mus musculus. Description: Hypomotility effect in mice when the compound was administered intraperitoneally. The class given is functional. Conditions: ip. In a few lines:
as §2

Data set [14] relates to Mus musculus. Put plainly: Prehensile effect in mice when the compound was administered intravenously. The data set is classed as functional. The following applies: iv.
Data set [15] concerns Mus musculus. Description: Prehensile effect in mice when the compound was administered perorally. The class given is functional. The following applies: po. In a few lines: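 Oral dosing of male Royal Hart mice (20–25 g), scored by a modified Irwin behavioural screen. ED50 (mg/kg) estimated by probit analysis; at least 20 animals per drug.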
The nature of data set [16]: Acute toxicity in mice after 2 hours administration ip. Conditions: mouse, in vivo. The data set is classed as organism-based. In a few lines: (§4)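 Male Royal Hart mice (20–25 g) dosed intraperitoneally or orally; deaths scored at 2 h and 72 h. LD50 (mg/kg) estimated by probit analysis (Miller–Tainter), with at least 20 animals per drug.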
Data set [17] is described as follows: Acute toxicity in mice after 2 hours administration perorally. The data set is classed as organism-based. The following applies: mouse, in vivo, po. In a few lines:
as §4

Data set [18] in a line: Acute toxicity in mice after 72 hours administration ip. The data set is classed as organism-based. The following applies: mouse, in vivo. In a few lines:
as §4

A short description of data set [19]: Acute toxicity in mice after 72 hours administration perorally. The data set is classed as organism-based. Conditions: mouse, in vivo, po. In a few lines:
as §4

Data set [20] is described as follows: Acute toxicity in rats after 2 hours of administration perorally. The class given is organism-based. Conditions: rat, in vivo, po. In a few lines:
(§5)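 Male Wistar rats (130–160 g) dosed orally; lethality read at 2 h and 72 h. LD50 (mg/kg) derived by probit analysis (Miller–Tainter), using a minimum of 20 animals per drug.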

Data set [21] can be described thus: Acute toxicity in rats after 72 hours of administration perorally. Conditions: rat, in vivo, po. The class given is organism-based. In short, it runs like this: as §5
The subject of data set [22] is Mus musculus. Put plainly: Righting reflex effect in mice when the compound was administered perorally. The following applies: po. The class given is functional. In a few lines:
as §2

Data set [23] has as its system Mus musculus. Put plainly: Compound was tested for tonic convulsions when administered perorally. The data set is classed as functional. The following applies: po. In short, it runs like this:
as §3

Data set [24] relates to Rattus norvegicus. Put plainly: Hypomotility effect in rats when administered perorally. Conditions: po.
For data set [25], the system named is Rattus norvegicus. Description: Ataxia effect in rats when the compound was administered perorally. The following applies: po.
The test system of data set [26] is Rattus norvegicus. Put plainly: Righting reflex effect in rats when the compound was administered perorally. Conditions: po.

Structures are written as SMILES.

As for `CCCc1nnc(-c2ccccn2)nc1C`, in the data set on Mus musculus [1], the ED50 (as a rule, the dose that gives a 50% effect, or the effect in half of the subjects) is “Toxic”.
For `CC1(C)C=CC(C)(C)c2nc(-c3cccc(S(N)(=O)=O)c3)nnc21`, in the data set on Mus musculus [2], the ED50 worked out at 1000 mg/kg.
For `CCCc1nc(-c2ccccn2)nnc1C`, the ED50 entry in the data set on Mus musculus [1] is “Toxic”.
Consider `CC1(C)OC(C)(C)c2c1nnc(-c1ccc(F)cc1)[n+]2[O-]`, for which the 50% effect level with Mus musculus [2] (ED50) was put at a dose of 500 mg/kg.
On the same count and under the same terms, for `CC1(C)C/C(=N\Nc2ccccc2)C(C)(C)O1` the value was 162 mg/kg.
The same measure, in the same setting: as for `CC1(C)OC(C)(C)c2nc(-c3ccccn3)nnc21`, the figure is 21 mg/kg; as for `CC1(C)OC(C)(c2ccccc2)c2nnc(-c3cccc([N+](=O)[O-])c3)nc21` (centres undefined), 800 mg/kg.
As to `CC1(C)NC(C)(C)c2c1nnc(-c1ccccc1)[n+]2[O-]`, the 50% effect level in the data set on Mus musculus [2] (ED50) was put at a dose of 1000 mg/kg.
In turn, `CC1(C)OC(C)(C)c2nc(-c3ccccc3)nnc21` gave an ED50 with Mus musculus [2] of 167 mg/kg.
Regarding `CC1(C)OC(C)(C)c2c1nnc(-c1cccc([N+](=O)[O-])c1)[n+]2[O-]`, the Activity result in the data set with Felis catus is “Caused respiratory failure and death”. Moreover, the Relative potency with Monkey [3] is on record as 4. In the data set on Monkey [4], this compound came in with a Sleep latency of 65%. The ED50 was 54 mg/kg with Mus musculus [5]; 130 mg/kg in the data set with Mus musculus [6]; 39 mg/kg with Mus musculus [7]; 51 mg/kg in the data set on Mus musculus [8]; greater than 1000 mg/kg in the data set with Mus musculus [9]; 72 mg/kg in the data set on Mus musculus [2]. In addition, the ED50 in the data set with Mus musculus [10] was 54 mg/kg; with Mus musculus [11], 72 mg/kg; in the data set with Mus musculus [12] it was 123 mg/kg; with Mus musculus [13] it was 50 mg/kg; in the data set with Mus musculus [14], 125 mg/kg; in the data set with Mus musculus [15], 54 mg/kg. Further, the ED50 was 55 mg/kg in the data set with Mus musculus [22]; greater than 1000 mg/kg in the data set with Mus musculus [23]; 37 mg/kg in the data set with Rattus norvegicus [24]; 39 mg/kg with Rattus norvegicus [25]; 118 mg/kg with Rattus norvegicus [26]. For the same compound, the LD50 (usually the dose at which mortality reaches 50%) at 2 h in data set [16] is greater than 400 mg/kg; in [17] it was greater than 400 mg/kg; in data set [20] it was greater than 800 mg/kg. For the same compound, the LD50 at 72 h in [18] was greater than 235 mg/kg; in data set [19], greater than 400 mg/kg; in data set [21] it was greater than 800 mg/kg.
On to `CC1(C)CSCC(C)(C)c2nc(-c3ccccn3)nnc21`, for which the ED50 entry in the data set with Mus musculus [1] is “Toxic”.
On to `CC1(C)OC(C)(C)c2nc(-c3ccc(Cl)cn3)nnc21`, for which the ED50 with Mus musculus [2] worked out at 66.7 mg/kg.
Compound `CC1(C)OC(C)(C)c2c1nnc(-c1cc([N+](=O)[O-])cc([N+](=O)[O-])c1)[n+]2[O-]` had an ED50 in the data set on Mus musculus [2] of 500 mg/kg.
For the compound `CC1(C)OC(C)(C)c2nc(-c3cccc(C(F)(F)F)c3)nnc21`, in the data set with Mus musculus [2], the ED50 worked out at 500 mg/kg.
`CC1(C)OC(C)(C)c2c1nnc(-c1ccccc1)[n+]2[O-]` gave an ED50 with Mus musculus [2] of 163 mg/kg.
Still for that read-out and setting: as for `CC1(C)OC(C)(C)c2c1nnc(-c1cccc(Cl)c1)[n+]2[O-]`, the figure is 500 mg/kg; as for `CC1(C)OC(C)(C)c2nc(-c3ccncc3)nnc21`, 56.2 mg/kg; as for `Cc1cccc(-c2nnc3c([n+]2[O-])C(C)(C)OC3(C)C)c1`, 150 mg/kg.
Same read-out and setting: as for `CC1(C)OC(C)(C)c2nc(-c3cccc[n+]3[O-])nnc21`, the figure is 138 mg/kg.
